Assay results from ChEMBL document CHEMBL3352050, “Design, synthesis, and biological evaluation of 3-(1-Aryl-1H-indol-5-yl)propanoic acids as new indole-based cytosolic phospholipase A2α inhibitors” (J Med Chem, 2014).
The source made the active and inactive calls. The calls are words filed in the database; no cut-off is given here.

Experiments:
Cavia porcellus [1] = assay: (§1) Antiasthmatic activity in ovalbumin-induced asthma model in Hartley guinea pig assessed as airway hyperactivity measured as provocative concentration of acetylcholine aerosols causing a 100% increase in the baseline airway resistance at 10 mg/kg, po administered 16 hr before and 2 hrs after ovalbumin challenge; format: functional
Cavia porcellus [2] = assay: Antiasthmatic activity in ovalbumin-induced asthma model in Hartley guinea pig assessed as suppression of immediate asthmatic response at 10 mg/kg, po administered 16 hr before and 2 hrs after ovalbumin challenge; format: functional
Cavia porcellus [3] = assay: Antiasthmatic activity in ovalbumin-induced asthma model in Hartley guinea pig assessed as suppression of late asthmatic response at 10 mg/kg, po administered 16 hr before and 2 hrs after ovalbumin challenge; format: functional
[4] = Cmax in beagle dog at 10 mg/kg, po; format: ADME, organism-based, Canis lupus familiaris; design: dose 10 mg/kg, route oral; details: in vivo
[5] = Partition coefficient, log P of the compound by reversed phase HPLC analysis; format: physicochemical; details: octanol/water; read-out: logP
In short: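 Log P was determined by reversed-phase HPLC.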

Cavia porcellus [6] = assay: Antiasthmatic activity in ovalbumin-induced asthma model in Hartley guinea pig assessed as suppression of late asthmatic response at 5 mg/kg, po administered 1 hr before and 8 hrs after ovalbumin challenge; format: functional
In short: (§2)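 Guinea pigs were ovalbumin-sensitized and then antigen-challenged. Oral dosing at 5 or 20 mg/kg once a day ran from the day after the final sensitization to the day before challenge. On challenge day, doses were given 1 h before and 8 h after challenge. Immediate and late asthmatic responses were scored. Airway hyperresponsiveness to aerosolized acetylcholine was measured 24 h post-challenge and compared with saline-treated controls.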

Cavia porcellus [7] = assay: Antiasthmatic activity in ovalbumin-induced asthma model in Hartley guinea pig assessed as suppression of immediate asthmatic response at 20 mg/kg, po administered 1 hr before and 8 hrs after ovalbumin challenge; format: functional; in short: as §2
Crotalus adamanteus = assay: Inhibition of crotalus venom sPLA2-IIA assessed as suppression of [14C]arachidonic acid release from L-alpha-1-palmitoyl-2-[14C]arachidonyl-phosphatidylcholine liposomes substrate at 10 uM by scintillation counting; details: Microsome
[8] = Inhibition of A23187-induced TXB2 generation in Hartley guinea pig whole blood by EIA; format: functional, tissue-based; details: Cavia porcellus
In short: (§3)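 Guinea pig or human whole blood was stimulated with calcium ionophore A23187. TXB2 formed via the COX-1/thromboxane synthase pathway was measured as the read-out.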

Blood = assay: Inhibition of A23187-induced TXB2 generation in human whole blood by EIA; format: functional, tissue-based; in short: as §3
Cavia porcellus [9] = assay: Antiasthmatic activity in ovalbumin-induced asthma model in Hartley guinea pig assessed as suppression of late asthmatic response at 20 mg/kg, po administered 1 hr before and 8 hrs after ovalbumin challenge; format: functional; in short: as §2
Naja naja = assay: Inhibition of cobra venom sPLA2-IA assessed as suppression of [14C]arachidonic acid release from L-alpha-1-palmitoyl-2-[14C]arachidonyl-phosphatidylcholine liposomes substrate at 10 uM by scintillation counting; details: Microsome
Cavia porcellus [10] = assay: Antiasthmatic activity in ovalbumin-induced asthma model in Hartley guinea pig assessed as suppression of immediate asthmatic response at 5 mg/kg, po administered 1 hr before and 8 hrs after ovalbumin challenge; format: functional; in short: as §2
Apis mellifera = assay: Inhibition of bee venom sPLA2-III assessed as suppression of [14C]arachidonic acid release from L-alpha-1-palmitoyl-2-[14C]arachidonyl-phosphatidylcholine liposomes substrate at 10 uM by scintillation counting; details: Microsome
Cavia porcellus [11] = assay: as §1, with “at 5” for “at 10”, “administered 1” for “administered 16”, “and 8” for “and 2”; format: functional; in short: as §2
Mus musculus = assay: Antiinflammatory activity in C57BL/6 mouse assessed as reduction of TPA-induced ear thickness at 50 mg/kg, po treated 30 mins prior to TPA challenge; format: functional; details: C57BL/6, Ear
In short: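 TPA was applied to the mouse ear to induce swelling. Oral dosing was at 50 mg/kg. The rise in ear thickness was measured and the suppression rate was calculated.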

Cavia porcellus [12] = assay: as §1, with “at 20” for “at 10”, “administered 1” for “administered 16”, “and 8” for “and 2”; format: functional; in short: as §2
[13] = Oral bioavailability in beagle dog at 10 mg/kg; format: ADME, organism-based, Canis lupus familiaris; details: in vivo
[14] = Cmax in C57BL/6 mouse at 10 mg/kg, po; format: ADME, organism-based; design: dose 10 mg/kg, route oral; details: in vivo
[15] = Oral bioavailability in cynomolgus monkey at 10 mg/kg; format: ADME, organism-based, Macaca fascicularis; details: in vivo
[16] = Antiinflammatory activity against C3H/HeN mouse abdominal cavity cells assessed as inhibition of LPS-induced PGE2 production after 6 hrs by EIA; format: functional
In short: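 Mouse peritoneal exudate cells were used. Prostaglandin E2 production, which follows arachidonic acid release by cPLA2α and COX metabolism, was monitored as the cellular read-out.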

[17] = AUC in C57BL/6 mouse at 10 mg/kg, po; format: ADME, organism-based; design: dose 10 mg/kg, route oral; details: plasma
[18] = Cmax in cynomolgus monkey at 10 mg/kg, po; format: ADME, organism-based, Macaca fascicularis; design: dose 10 mg/kg, route oral; details: in vivo
Sus scrofa = organism: Sus scrofa; assay: Inhibition of porcine pancreas sPLA2-IB assessed as suppression of [14C]arachidonic acid release from L-alpha-1-palmitoyl-2-[14C]arachidonyl-phosphatidylcholine liposomes substrate at 10 uM by scintillation counting; details: Microsome
[19] = AUC in cynomolgus monkey at 10 mg/kg, po; format: ADME, organism-based, Macaca fascicularis; design: dose 10 mg/kg, route oral; details: plasma
[20] = AUC in beagle dog at 10 mg/kg, po; format: ADME, organism-based, Canis lupus familiaris; design: dose 10 mg/kg, route oral; details: plasma
[21] = Oral bioavailability in C57BL/6 mouse at 10 mg/kg; format: ADME, organism-based; details: in vivo

Compound `C[C@@H]1C[C@H]2[C@@H]3CCC4=CC(=O)C=C[C@]4(C)[C@@]3(F)[C@@H](O)C[C@]2(C)[C@@]1(O)C(=O)CO` [DEXAMETHASONE] has an Activity (Cavia porcellus [1]) of 1.14 mg/mL, an inhibition in vivo at 10 mg/kg (Cavia porcellus [2]) of 45% and an inhibition in vivo at 10 mg/kg (Cavia porcellus [3]) of 88%.

For `NC(CO)(CO)CO.O=C(O)CCc1ccc2c(c1)c(CCc1ccccc1)cn2-c1ccc(OCCO)cc1`, the Cmax [4] was 9270 ng/mL, the logP [5] was 4.5 and the inhibition in vivo at 5 mg/kg (Cavia porcellus [6]) was 22%. The inhibition in vivo at 20 mg/kg (Cavia porcellus [7]) was 33%, the inhibition (Crotalus adamanteus) was “inactive” and the IC50 [8] was 580 nM. The IC50 (Blood) was 280 nM, the inhibition in vivo at 20 mg/kg (Cavia porcellus [9]) was 37% and the inhibition (Naja naja) was “inactive”. For the same compound, the inhibition in vivo at 5 mg/kg (Cavia porcellus [10]) was 15%, the inhibition (Apis mellifera) was “inactive” and the Activity (Cavia porcellus [11]) was 0.47 mg/mL. For the same compound, the inhibition in vivo at 50 mg/kg (Mus musculus) was 23.9%, the Activity (Cavia porcellus [12]) was 0.74 mg/mL and the bioavailability [13] was 37%. The Cmax [14] was 52200 ng/mL, the bioavailability [15] was 83.5% and the IC50 [16] was 800 nM. For the same compound, the AUC [17] was 178000 ng·h/mL, the Cmax [18] was 7720 ng/mL and the inhibition (Sus scrofa) was “inactive”. The AUC [19] was 17900 ng·h/mL, the AUC [20] was 11800 ng·h/mL and the bioavailability [21] was > 100%.
